The values below come from ChEMBL document CHEMBL1143590, “Synthesis and monoamine transporter binding properties of 3beta-(3',4'-disubstituted phenyl)tropane-2beta-carboxylic acid methyl esters” (J Med Chem, 2005).

Molecules are shown by their SMILES.

The nature of test [1]: Binding affinity of compound towards dopamine transporter determined using [3H]WIN-35 428 as radioligand. In a few lines:
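Competition binding at the dopamine transporter; displacement of [³H]WIN 35,428 at 0.5 nM final concentration.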

Test [2] is described as follows: Binding affinity towards serotonin transporter determined using [3H]paroxetine as radioligand. In a few lines: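 Serotonin transporter affinity from competition binding versus [³H]paroxetine at a final concentration of 0.2 nM.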
Test [3] in a line: Binding affinity towards norepinephrine transporter determined using [3H]nisoxetine as radioligand. In a few lines: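 Competition binding at the norepinephrine transporter against [³H]nisoxetine, present at 1.0 nM final concentration.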

The term IC50 denotes the concentration needed to halve the response being measured. For orientation: Ki means a dissociation constant, usually derived from enzyme kinetics or from competition with a known ligand. Higher therefore signals lower affinity. `COC(=O)C1C2CC[C@H](C[C@@H]1c1ccc(Cl)c(C)c1)N2C` (stereo partly specified): the IC50 in test [1] turned out to be 0.82 nM. Moreover, the results for the Ki in test [2] and in test [3] were 10.5 nM and 36.2 nM, respectively.
As for `COC(=O)[C@@H]1C2CC[C@H](C[C@@H]1c1ccccc1)N2C`, the IC50 in test [1] was determined as 23 nM. The Ki turned out to be 1060 nM in test [2] and 920 nM in test [3].
`COC(=O)C1C(c2ccc(Br)c(Cl)c2)CC2CCC1N2C` (stereo unspecified): in test [1], the IC50 was 0.12 nM. The Ki in test [2] came out at 0.94 nM; in test [3], 1.31 nM.
In test [1], `COC(=O)C1C(c2ccc(Cl)c(Br)c2)CC2CCC1N2C` (stereo unspecified) yielded an IC50 of 0.42 nM. The Ki was found to be 0.78 nM in test [2] and 7.24 nM in test [3].
As for `COC(=O)C1C(c2ccc(Cl)c(I)c2)CC2CCC1N2C` (stereo unspecified), in test [1], the IC50 came to 0.41 nM. Moreover, the values for the Ki in test [2] and in test [3] were 1.39 nM and 15.1 nM, respectively.
Turning to `COC(=O)C1C(c2ccc(C)c(C)c2)CC2CCC1N2C` (stereo unspecified), the half-maximal inhibitory concentration (IC50) in test [1] was determined as 0.43 nM. The Ki in test [2] was determined as 9.88 nM; in test [3] it was 107 nM.
In test [1], `COC(=O)C1C(c2ccc(I)c(I)c2)CC2CCC1N2C` (stereo unspecified) gave an IC50 of 0.98 nM. Also, the Ki in test [2] was 2 nM; in test [3], 40.4 nM.
The molecule `COC(=O)C1C(c2ccc(Br)c(Br)c2)CC2CCC1N2C` (stereo unspecified) came in with a 50% inhibitory concentration (IC50) in test [1] of 0.27 nM. The Ki worked out at 0.71 nM in test [2] and 2.8 nM in test [3].
In test [1], `COC(=O)C1C(c2ccc(Br)c(I)c2)CC2CCC1N2C` (stereo unspecified) returned an IC50 of 0.21 nM. Further, the results for the Ki in test [2] and in test [3] were 1.14 nM and 10.4 nM, respectively.
In the same order, the values of `COC(=O)C1C2CC[C@H](C[C@@H]1c1ccc(I)c(Br)c1)N2C` (stereo partly specified) are 0.2 nM, 0.58 nM and 1.96 nM.
For the molecule `COC(=O)C1C2CC[C@H](C[C@@H]1c1ccc(I)c(Cl)c1)N2C` (stereo partly specified), the IC50 in test [1] turned out to be 0.26 nM. For the same molecule, the inhibition constant (Ki) in test [2] amounted to 1.04 nM; in test [3], 1.26 nM.
Molecule `COC(=O)C1C(c2ccc(Cl)c(Cl)c2)CC2CCC1N2C` (stereo unspecified) came in with an IC50 in test [1] of 0.79 nM. Also, the results for the Ki in test [2] and in test [3] were 3.13 nM and 18 nM, respectively.
